Compounds with a hit are over-represented: about 2.3% of the library has one in this group of screens.
TRPC4 PAM = TRPC4 (mouse) allosteric potentiation. Q9QUQ5. HEK293 TRPC4beta/mu-opioid, DAMGO EC20, Fluo-4 Ca2+ flux; hits give high values. B-score at 10 µM. 0.42% of 310,000 active. AID 2227;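 active = B-score of calcium response area above 5 SD of library B-scores, with initial fluorescence ratio within 5 SD of library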;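 note: B-score of integrated fluorescence ratio over time as area under calcium response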
TRPC4 block = TRPC4 (mouse) channel inhibition | Q9QUQ5 | 0.39% of 300,000 active | HEK293 TRPC4beta/mu-opioid, DAMGO-evoked Fluo4 calcium flux; hits give low values | AID 2247 | B-score at 10 µM;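 active = B-score over 3 SD under the library average, no early fluorescence shift, positive overall ratio signal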
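material = TRPC4beta/mu-opioid receptor HEK293 cell line | probe or stimulus = sequential submaximal and maximal DAMGO stimulation | compound dosing = one concentration per compound | measured by = Fluo4 Ca2+ flux fluorescence | evaluation = integrated fluorescence ratio relative to baseline, converted to per-well B score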
TRPC6 activator = activators of mouse TRPC6 channel | Q61143 | AID 2550 | HEK293-TRPC6 membrane potential dye fluorescence; hits give high values | 0.13% of 310,000 active | B-score at 10 µM;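 active = B-score of the integrated fluorescence ratio above library mean plus 3 SD, and starting fluorescence ratio within library mean plus 5 SD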;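 note: higher score means more depolarization so channel activation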
Target sequence (Q61143 whole entry, looked up): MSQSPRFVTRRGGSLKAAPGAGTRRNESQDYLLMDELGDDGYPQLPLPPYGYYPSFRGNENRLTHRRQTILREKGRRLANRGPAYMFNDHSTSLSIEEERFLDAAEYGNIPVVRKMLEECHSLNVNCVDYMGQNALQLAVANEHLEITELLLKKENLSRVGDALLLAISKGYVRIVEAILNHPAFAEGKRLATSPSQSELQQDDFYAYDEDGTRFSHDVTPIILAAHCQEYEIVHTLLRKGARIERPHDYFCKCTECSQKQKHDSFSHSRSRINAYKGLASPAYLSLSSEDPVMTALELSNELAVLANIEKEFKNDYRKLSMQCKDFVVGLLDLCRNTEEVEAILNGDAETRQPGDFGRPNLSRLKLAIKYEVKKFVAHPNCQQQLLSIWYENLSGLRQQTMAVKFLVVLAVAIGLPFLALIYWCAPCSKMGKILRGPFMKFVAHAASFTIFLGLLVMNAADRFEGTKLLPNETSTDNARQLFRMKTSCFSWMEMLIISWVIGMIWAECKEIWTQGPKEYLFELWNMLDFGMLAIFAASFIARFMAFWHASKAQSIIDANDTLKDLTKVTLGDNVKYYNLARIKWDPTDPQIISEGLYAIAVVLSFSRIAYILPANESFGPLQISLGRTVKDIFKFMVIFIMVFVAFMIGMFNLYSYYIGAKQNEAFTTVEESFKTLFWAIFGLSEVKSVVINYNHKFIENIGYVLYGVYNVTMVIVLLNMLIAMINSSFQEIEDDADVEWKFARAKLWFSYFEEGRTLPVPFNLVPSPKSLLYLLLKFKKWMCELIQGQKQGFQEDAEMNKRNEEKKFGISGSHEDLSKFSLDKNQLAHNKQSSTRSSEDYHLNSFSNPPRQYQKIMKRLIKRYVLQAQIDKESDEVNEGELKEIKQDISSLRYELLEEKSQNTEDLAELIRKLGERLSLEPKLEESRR
TRPC4 act = opens the mouse TRPC4 cation channel; Q9QUQ5; HEK293 TRPC4beta/mu-opioid, Fluo4 calcium fluorescence; hits give high values; B-score at 10 µM; 0.49% of 310,000 active; AID 2237;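 active = B-score above 5 SD of library B-scores, and initial fluorescence ratio not above library mean plus 5 SD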;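 note: positive B-score marks a calcium rise read as TRPC4 activation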
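Technique: kinetic Fluo4 calcium fluorescence; Test system: TRPC4beta and mu-opioid receptor HEK293 stable cells; Measure: B-scored integrated calcium fluorescence ratio; Benchmarks: low control buffer alone, high control maximal DAMGO; Schedule: 45 min room-temperature Fluo4 loading, 110 s read.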
TRPC6 inhibitor = blocks the mouse TRPC6 cation channel; B-score at 10 µM; Q61143; HEK293-TRPC6, membrane potential dye, ACh-evoked depolarization; hits give low values; AID 2553; 1.1% of 310,000 active;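 active = B-score under library mean minus 3 SD, initial fluorescence not abnormally high, positive integrated signal ratio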;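 note: B-score derived from integrated fluorescence ratio over the kinetic read; more negative B-score means stronger inhibition of depolarization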
TRPC4 sel inh 2 = second selectivity test of TRPC6 inhibitors: effect on mouse TRPC4; shares compounds with TRPC6 inhibitor; HEK293 TRPC4/MOR, membrane potential dye fluorescence; channel activated by saturating DAMGO dose; inhibition, % at 10 µM; 42% of 920 active;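 active = compounds whose fluorescence signal differed from control wells by over 3 SD, either direction, in both duplicate plates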
TRPC4 spec = mouse TRPC4 off-target activity of TRPC6 inhibitors; shares compounds with TRPC6 inhibitor; HEK293 TRPC4/mu-opioid, membrane potential fluorescence; activity change, negative = inhibition, % at 10 µM; 61% of 920 active;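 active = rise or fall in signal beyond 3 SD of buffer-only wells in both replicate plates, either sign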;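 note: integrated kinetic ratio of fluorescence range over baseline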
HEK293 MPD ctr 2-1 = second check of TRPC6 inhibitor effects in parental HEK293 cells | AID 2779 | parental HEK293 membrane potential dye fluorescence; maximal acetylcholine challenge after compound addition | signal change vs control, % at 10 µM | shares compounds with TRPC6 inhibitor | 31% of 920 active;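 active = membrane potential signal moving either way by over 3 SD of the maximum-effect control, in both duplicate plates, meaning non-specific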
HEK293 MPD ctr-1 = parental HEK293 nonspecific activity of TRPC6 inhibitors | shares compounds with TRPC6 inhibitor | parental HEK293 membrane potential dye fluorescence | membrane potential signal change, % at 10 µM | 60% of 920 active;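 active = membrane potential signal shifting up or down by more than 3 SD of buffer-only wells, on both duplicate plates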
HEK293 MPD ctr-2 = counter-screen for TRPC6 modulators: effect in parental HEK293 cells; shares compounds with TRPC6 inhibitor; membrane potential dye fluorescence; 51% of 2,400 active; membrane potential signal change, % at 10 µM; AID 488924;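 active = membrane potential signal moves up or down beyond 5 SD from buffer-only wells, on both duplicate plates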
HEK293 MPD ctr 2-2 = second counter-screen for TRPC6 modulators: effect in parental HEK293 cells; shares compounds with TRPC6 inhibitor; AID 488926; membrane potential dye fluorescence; after compound, maximal acetylcholine stimulation; 14% of 2,400 active; inhibition, % at 10 µM;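 active = membrane potential signal drops by more than 5 SD from the mean control signal, in both duplicate plates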;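 note: plate controls were acetylcholine ECmax control wells for no effect and buffer only wells for full effect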
TRPC4/MOR mod = tests whether TRPC6 modulators also affect mouse TRPC4 | shares compounds with TRPC6 inhibitor | HEK293 TRPC4/mu-opioid, membrane potential fluorescence | percent change from control (negative = decrease, positive = increase), % at 10 µM | 69% of 2,400 active;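 active = membrane potential signal moved up or down beyond 5 SD of buffer control wells, in both duplicate plates, actives on both sides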;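 note: plate controls were assay buffer wells for no effect and DAMGO maximal-effect wells for full effect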
TRPC4/MOR inh 2 = mouse TRPC4 off-target activity of TRPC6 modulators, second screen. HEK293 TRPC4/mu-opioid, membrane potential dye fluorescence; stimulated with maximal-effect DAMGO. 55% of 2,400 active. AID 488928. inhibition, % at 10 µM. shares compounds with TRPC6 inhibitor;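 active = drop in membrane potential signal beyond 5 SD of the control wells in both duplicate plates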;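 note: TRPC4 counter screen for TRPC6 hits run under conditions tuned for TRPC6 not TRPC4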
TRPC6 inh conf = confirmation of mouse TRPC6 inhibitors | shares compounds with TRPC6 inhibitor | HEK293-TRPC6, membrane potential dye, ACh-evoked depolarization | inhibition, % at 10 µM | 43% of 3,300 active | AID 488960;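 active = fluorescence ratio falls more than 5 SD below the full-stimulation control mean, in both duplicate runs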;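 note: integrated fluorescence ratio of peak minus minimum over baseline after agonist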
TRPC6 act confirm = mouse TRPC6 activator confirmation; activation, % at 10 µM; shares compounds with TRPC6 inhibitor; 11% of 2,800 active; HEK293-TRPC6 membrane potential dye fluorescence, FDSS;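 active = ratio signal rise beyond 5 SD above unstimulated control wells' mean, seen in both duplicate runs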;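 note: plate controls were buffer EC0 wells for no effect and acetylcholine ECmax response for full effect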
Active calls of the source: *; i = inactive; . = not tested or not shown.

SMILES	TRPC4 PAM	TRPC4 block	TRPC6 activator	TRPC4 act	TRPC6 inhibitor	HEK293 MPD ctr-2	HEK293 MPD ctr 2-2	TRPC4/MOR mod	TRPC4/MOR inh 2	TRPC6 inh conf	TRPC6 act confirm	others
COc1cnc(-c2ccccn2)nc1N(C)c1ccccc1	i	i	i	i	-5.87*	-59.0%*	i	i	28.0%*	i	i
Cc1cc(Cl)ccc1C(=O)C1CCCN(C(=O)c2cscn2)C1 (stereo not drawn)	i	i	i	i	i	.	.	.	.	.	.
COc1ccc(OC)c(Nc2nc(NCCO)c3ccccc3n2)c1	i	-5*	i	i	-9.02*	.	.	.	.	78.7%*	i	TRPC4 sel inh 2=44.5%*;TRPC4 spec=-23.7%*;HEK293 MPD ctr 2-1=32.0%*;HEK293 MPD ctr-1=-274.0%*
Cc1nnsc1C(=O)N/N=C/c1ccccc1	i	i	i	i	i	.	.	.	.	.	.
O=S(=O)(Cc1ccc(Cl)cc1)NCc1cccnc1	i	i	i	i	i	.	.	.	.	.	.
CCN(CCNC(=O)C1CCN(Cc2nc(-c3cccc(Cl)c3)oc2C)CC1)c1ccccc1	i	i	i	i	i	.	.	.	.	.	.
CN(C)CCCN(C(=O)c1ccco1)c1nc(-c2ccc(Cl)cc2)cs1	i	-6*	i	i	-7.29*	.	.	.	.	i	i	TRPC4 sel inh 2=12.5%*;TRPC4 spec=i;HEK293 MPD ctr 2-1=i;HEK293 MPD ctr-1=-151.5%*
O=C(c1ccc([N+](=O)[O-])cc1)N(Cc1ccc(Cl)cc1)N1C(=O)CCCC1=O	i	i	16.7*	47*	-16.1*	390.0%*	159.0%*	49.5%*	45.0%*	80.5%*	122.0%*
CC(=O)Nc1ccc(S(=O)(=O)NC2=C(N3CCN(Cc4ccccc4)CC3)C(=O)c3ccccc3C2=O)cc1	i	-6*	i	i	-6.56*	-224.5%*	i	-34.0%*	90.5%*	68.0%*	i
COC(=O)CSc1nc2c(cnn2-c2ccc(Cl)cc2)c(=O)[nH]1	i	i	i	i	i	.	.	.	.	.	.
C=CCOc1ccc(Br)cc1CNC(C)(C)C	i	i	i	i	-6.13*	213.5%*	98.0%*	52.0%*	99.5%*	80.5%*	.
CCOC(=O)C1CCCN(C(=O)c2sc3nc(C)nc(N(CC)CC)c3c2C)C1 (stereo not drawn)	i	i	i	i	-5.22*	110.0%*	i	22.5%*	36.0%*	37.5%*	.
COc1ccc(OCC(=O)N2c3ccc(C)cc3C3CN(C)CCC32)cc1 (stereo not drawn)	i	i	i	i	i	.	.	.	.	.	.
COc1ccc(S(=O)(=O)N2CCCC(C(=O)NCC3CCCO3)C2)cc1OC (stereo not drawn)	i	i	i	i	i	.	.	.	.	.	.
CCOC(=O)c1ccccc1NC(=O)COC(=O)CC1CCCCC1	i	i	i	i	i	.	.	.	.	.	.
O=C(NCc1cn(-c2ccccc2)nc1-c1ccccc1)c1cccc([N+](=O)[O-])c1	i	i	i	i	i	.	.	.	.	.	.
O=C(NC1CCCC1)C(c1ccncc1)N(CCCN1CCOCC1)C(=O)c1ccc(-c2ccccc2)[nH]1 (stereo not drawn)	i	i	i	i	-5.13*	i	i	i	36.0%*	i	i
NNc1ccc2c(C(F)(F)F)cc(C(F)(F)F)nc2n1	i	i	i	i	i	.	.	.	.	.	.
CC(C)(C)NCc1cc(Cl)ccc1OCc1ccccc1F	i	i	17.8*	i	-8.09*	487.5%*	i	105.5%*	84.5%*	100.0%*	152.5%*
CCN(CC)CC#CC(O)(c1ccccc1)c1ccccc1	i	i	i	i	-13.7*	.	.	.	.	80.2%*	i	TRPC4 sel inh 2=i;TRPC4 spec=1.8%*;HEK293 MPD ctr 2-1=-31.0%*;HEK293 MPD ctr-1=5.0%*
Fc1ccc(-n2ncc3c(SCc4cccnc4)ncnc32)cc1	i	i	i	i	i	.	.	.	.	.	.
CCOC(=O)N1CCN(C(=O)c2ccc3nc(N4CCC(C)CC4)sc3c2)CC1	i	i	13.4*	i	-11.6*	114.0%*	i	21.0%*	i	113.0%*	160.5%*
COc1ccc(C(=O)N2CCCC2(C#N)c2ccccc2)cc1[N+](=O)[O-] (stereo not drawn)	i	i	i	i	-7.56*	.	.	.	.	i	i	TRPC4 sel inh 2=i;TRPC4 spec=0.7%*;HEK293 MPD ctr 2-1=i;HEK293 MPD ctr-1=i
Fc1ccc(NC(=S)Nc2ccccc2OC(F)F)cc1Cl	i	i	i	i	-6.47*	i	i	i	35.0%*	i	i
CCOC(=O)c1ccc(NC(=O)CCc2ccc(CC)o2)cc1	i	i	i	i	-11.8*	.	.	.	.	i	.	TRPC4 sel inh 2=i;TRPC4 spec=i;HEK293 MPD ctr 2-1=i;HEK293 MPD ctr-1=i
Cc1ccc(-c2nnc(CN3CCCCC3C)o2)cc1 (stereo not drawn)	i	i	i	i	i	.	.	.	.	.	.
O=C(c1cccc(C(F)(F)F)c1)C1CCCN(Cc2cccn2-c2ccccn2)C1 (stereo not drawn)	i	-5*	i	i	-7.54*	.	.	.	.	56.8%*	i	TRPC4 sel inh 2=35.0%*;TRPC4 spec=18.1%*;HEK293 MPD ctr 2-1=i;HEK293 MPD ctr-1=14.1%*
C=CCc1cccc(OC)c1OCCOCCNCCO	i	i	i	i	i	.	.	.	.	.	.
Cc1[nH]c2ccccc2c1C(c1ccncc1)N1CCN(c2ccccc2F)CC1 (stereo not drawn)	i	i	i	i	i	.	.	.	.	.	.

From PubChem BioAssay
